The text below walks through data of ChEMBL document CHEMBL4251569, “Camptothecin-psammaplin A hybrids as topoisomerase I and HDAC dual-action inhibitors” (Eur J Med Chem, 2018).

In one assay the test system is A2780. As to the kind of experiment: cells. The class given is functional, cell-based. Particulars: Homo sapiens, A2780, 72 h; call rule not given here.
Assay [1] has as its system L-428. As to the kind of experiment: cells. The class given is functional, cell-based. Particulars: Homo sapiens, L-428, 72 h.
In assay [2] the test system is KM-H2. As to the kind of experiment: cells. Particulars: Homo sapiens, KM-H2, 72 h.
The subject of another assay is CAPAN-1. As to the kind of experiment: cells. The class given is functional, cell-based. Particulars: Homo sapiens, CAPAN-1, 72 h.
Another assay relates to DU-145. Briefly: cells. In kind it is functional, cell-based. Particulars: Homo sapiens, DU-145, 72 h.
The nature of assay [3]: cells. The class given is functional, cell-based. Particulars: Homo sapiens, 72 h.
Another assay deals with U2932. As to the kind of experiment: cells. The class given is functional, cell-based. Particulars: Homo sapiens, U2932, 72 h.
Assay [4] has as its system DG-75. Briefly: cells. The class given is functional, cell-based. Particulars: Homo sapiens, DG-75, 72 h.
Assay [5] concerns OCI-Ly3. Briefly: cells. Particulars: Homo sapiens, OCI-Ly3, 72 h.
Assay [6] deals with JeKo-1. Briefly: cells. In kind it is functional, cell-based. Particulars: Homo sapiens, JeKo-1, 72 h.
Assay [7] is described as follows: cells. In kind it is functional, cell-based. Particulars: Homo sapiens, 72 h. The source holds these as a separate data set.
The subject of another assay is HepG2. As to the kind of experiment: Antiproliferative activity against human HepG2 cells after 72 hrs by SRB assay. The class given is functional, cell-based. Particulars: HepG2, 72 h.
Assay [8] deals with DG-75. Briefly: Antiproliferative activity against human DG75 cells at 10 uM after 72 hrs by MTT assay relative to control. In kind it is functional.
Assay [9] has as its system JeKo-1. As to the kind of experiment: Antiproliferative activity against human JeKo1 cells at 10 uM after 72 hrs by MTT assay relative to control. In kind it is functional.
Assay [10] deals with L-428. Briefly: Antiproliferative activity against human L428 cells at 10 uM after 72 hrs by MTT assay relative to control. The class given is functional.
The subject of another assay is A-431. As to the kind of experiment: cells. In kind it is functional, cell-based. Particulars: Homo sapiens, A-431, 72 h.
Another assay deals with NB-4. Briefly: cells. The class given is functional, cell-based. Particulars: Homo sapiens, NB-4, 72 h.
The next assay has as its system HT-29. Briefly: Antiproliferative activity against human HT-29 cells after 72 hrs by SRB assay. The class given is functional, cell-based. Particulars: HT-29, 72 h.
Assay [11] can be described thus: cells. In kind it is functional, cell-based. Particulars: Homo sapiens, MM487, 72 h.
Assay [12] concerns OCI-Ly3. As to the kind of experiment: Antiproliferative activity against human OCI-LY3 cells at 10 uM after 72 hrs by MTT assay relative to control. In kind it is functional.
The next assay has as its system NCI-H460. As to the kind of experiment: cells. In kind it is functional, cell-based. Particulars: Homo sapiens, NCI-H460, 72 h.
A short description of assay [13]: cells. The class given is functional, cell-based. Particulars: Homo sapiens, A2780/DX, 72 h.
A short description of assay [14]: Antiproliferative activity against human Mino cells at 10 uM after 72 hrs by MTT assay relative to control. The class given is functional.
The subject of a further assay is MM473. Briefly: animal or person. Particulars: Mus musculus, MM473, iv, read-out: INH.
For assay [15], the system named is KM-H2. As to the kind of experiment: Antiproliferative activity against human KM-H2 cells at 10 uM after 72 hrs by MTT assay relative to control. The class given is functional.
Assay [16] is described as follows: cells. In kind it is functional, cell-based. Particulars: Homo sapiens, MINO, 72 h.
For a further assay, the system named is HeLa. As to the kind of experiment: cells. Particulars: Homo sapiens, 72 h. In kind it is functional, cell-based.
In a further assay the target is Histone deacetylase 4 (Homo sapiens, UniProt P56524). As to the kind of experiment: Inhibition of HDAC4 (unknown origin) using fluorogenic substrate after 1 to 2 hrs by fluorescence assay. In outline:
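Purified HDAC4 preincubated with compound (10 concentrations from 10 µM, triplicate, final 1% DMSO) in 50 mM Tris-HCl pH 8.0, 137 mM NaCl, 2.7 mM KCl, 1 mM MgCl2, 1 mg/ml BSA. Class 2a trifluoroacetyl-lysine fluorogenic substrate added and incubated 1–2 h at 30 °C. Developer with TMP269 stops the reaction; fluorescence read at ex 360/em 460 at plateau. Activity is relative to DMSO, and IC50 comes from a sigmoidal fit.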

In assay [17] the target is Protein deacetylase HDAC6 (Homo sapiens, UniProt Q9UBN7). As to the kind of experiment: Inhibition of HDAC6 (unknown origin) using RHKK(Ac)AMC as substrate after 1 to 2 hrs by fluorescence assay.
For assay [18], the target named is Polyamine deacetylase HDAC10 (Homo sapiens, UniProt Q969S8). As to the kind of experiment: Inhibition of HDAC10 (unknown origin) using RHKK(Ac)AMC as substrate after 1 to 2 hrs by fluorescence assay.
The target in another assay is Histone deacetylase 2 (Homo sapiens, UniProt Q92769). Briefly: Inhibition of HDAC2 (unknown origin) using RHKK(Ac)AMC as substrate after 1 to 2 hrs by fluorescence assay.
Another assay deals with Histone deacetylase 1 (Homo sapiens, UniProt Q13547). Briefly: Inhibition of HDAC1 (unknown origin) using RHKK(Ac)AMC as substrate after 1 to 2 hrs by fluorescence assay.

pIC50: −log10 of the molar value.

Sequence of Histone deacetylase 4 (P56524 whole entry): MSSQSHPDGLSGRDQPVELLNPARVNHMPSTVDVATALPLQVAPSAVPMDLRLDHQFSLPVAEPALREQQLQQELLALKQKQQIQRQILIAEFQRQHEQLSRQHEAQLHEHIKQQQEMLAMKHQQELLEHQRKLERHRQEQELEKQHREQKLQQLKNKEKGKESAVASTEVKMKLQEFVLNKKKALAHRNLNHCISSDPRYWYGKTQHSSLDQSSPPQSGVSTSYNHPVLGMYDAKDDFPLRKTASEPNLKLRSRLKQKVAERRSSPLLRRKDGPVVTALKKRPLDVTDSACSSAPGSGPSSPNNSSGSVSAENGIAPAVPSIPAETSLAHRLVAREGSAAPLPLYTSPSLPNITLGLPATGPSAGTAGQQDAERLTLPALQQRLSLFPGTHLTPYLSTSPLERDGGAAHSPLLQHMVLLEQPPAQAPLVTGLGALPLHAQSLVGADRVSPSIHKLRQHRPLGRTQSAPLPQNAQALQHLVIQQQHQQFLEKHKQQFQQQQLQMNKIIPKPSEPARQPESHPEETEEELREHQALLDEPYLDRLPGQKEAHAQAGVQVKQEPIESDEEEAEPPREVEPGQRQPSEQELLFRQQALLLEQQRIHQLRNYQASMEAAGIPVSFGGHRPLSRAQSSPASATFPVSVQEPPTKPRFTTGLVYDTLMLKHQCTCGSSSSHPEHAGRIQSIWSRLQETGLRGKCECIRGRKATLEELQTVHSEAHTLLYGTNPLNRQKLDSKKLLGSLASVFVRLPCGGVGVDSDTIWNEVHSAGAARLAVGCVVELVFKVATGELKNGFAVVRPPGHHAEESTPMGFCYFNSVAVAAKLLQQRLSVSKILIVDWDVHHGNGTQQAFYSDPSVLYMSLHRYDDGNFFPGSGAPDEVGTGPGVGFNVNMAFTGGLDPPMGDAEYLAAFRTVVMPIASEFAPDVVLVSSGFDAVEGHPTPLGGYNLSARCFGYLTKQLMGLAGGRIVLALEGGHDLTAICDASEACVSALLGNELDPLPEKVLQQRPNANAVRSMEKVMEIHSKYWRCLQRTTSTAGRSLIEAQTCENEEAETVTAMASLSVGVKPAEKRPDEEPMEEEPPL
Sequence of Protein deacetylase HDAC6 (Q9UBN7 whole entry): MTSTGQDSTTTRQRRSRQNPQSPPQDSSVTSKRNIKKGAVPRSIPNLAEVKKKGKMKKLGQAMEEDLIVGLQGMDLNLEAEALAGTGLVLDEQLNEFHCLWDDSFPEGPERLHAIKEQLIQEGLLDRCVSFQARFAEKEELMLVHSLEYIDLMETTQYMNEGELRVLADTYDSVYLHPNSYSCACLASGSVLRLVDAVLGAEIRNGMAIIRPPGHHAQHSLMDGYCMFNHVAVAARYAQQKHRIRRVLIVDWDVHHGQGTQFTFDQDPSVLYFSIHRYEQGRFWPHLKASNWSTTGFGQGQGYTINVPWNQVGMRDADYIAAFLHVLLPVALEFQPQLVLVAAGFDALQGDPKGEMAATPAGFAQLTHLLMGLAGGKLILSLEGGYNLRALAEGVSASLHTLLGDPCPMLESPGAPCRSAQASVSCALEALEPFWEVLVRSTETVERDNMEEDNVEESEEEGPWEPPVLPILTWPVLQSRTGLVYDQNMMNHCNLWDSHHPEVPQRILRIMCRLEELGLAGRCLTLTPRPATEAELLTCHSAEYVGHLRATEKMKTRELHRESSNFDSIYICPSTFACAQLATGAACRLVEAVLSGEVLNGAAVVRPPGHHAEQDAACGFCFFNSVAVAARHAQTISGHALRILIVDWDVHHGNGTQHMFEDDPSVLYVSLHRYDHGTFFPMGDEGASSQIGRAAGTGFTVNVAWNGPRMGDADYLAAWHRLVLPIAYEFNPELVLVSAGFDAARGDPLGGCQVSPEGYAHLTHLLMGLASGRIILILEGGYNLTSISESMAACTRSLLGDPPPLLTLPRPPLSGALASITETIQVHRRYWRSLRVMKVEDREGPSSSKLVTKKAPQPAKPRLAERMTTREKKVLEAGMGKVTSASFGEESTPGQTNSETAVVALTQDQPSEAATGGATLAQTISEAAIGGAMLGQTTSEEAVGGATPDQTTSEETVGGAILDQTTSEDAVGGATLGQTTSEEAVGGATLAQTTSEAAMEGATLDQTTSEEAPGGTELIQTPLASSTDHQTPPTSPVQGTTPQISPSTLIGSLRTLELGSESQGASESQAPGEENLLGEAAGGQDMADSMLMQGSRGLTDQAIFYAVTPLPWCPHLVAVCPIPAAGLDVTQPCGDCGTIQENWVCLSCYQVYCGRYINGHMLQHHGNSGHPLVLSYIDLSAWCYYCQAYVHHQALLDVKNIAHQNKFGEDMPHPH
Sequence of Polyamine deacetylase HDAC10 (Q969S8 whole entry): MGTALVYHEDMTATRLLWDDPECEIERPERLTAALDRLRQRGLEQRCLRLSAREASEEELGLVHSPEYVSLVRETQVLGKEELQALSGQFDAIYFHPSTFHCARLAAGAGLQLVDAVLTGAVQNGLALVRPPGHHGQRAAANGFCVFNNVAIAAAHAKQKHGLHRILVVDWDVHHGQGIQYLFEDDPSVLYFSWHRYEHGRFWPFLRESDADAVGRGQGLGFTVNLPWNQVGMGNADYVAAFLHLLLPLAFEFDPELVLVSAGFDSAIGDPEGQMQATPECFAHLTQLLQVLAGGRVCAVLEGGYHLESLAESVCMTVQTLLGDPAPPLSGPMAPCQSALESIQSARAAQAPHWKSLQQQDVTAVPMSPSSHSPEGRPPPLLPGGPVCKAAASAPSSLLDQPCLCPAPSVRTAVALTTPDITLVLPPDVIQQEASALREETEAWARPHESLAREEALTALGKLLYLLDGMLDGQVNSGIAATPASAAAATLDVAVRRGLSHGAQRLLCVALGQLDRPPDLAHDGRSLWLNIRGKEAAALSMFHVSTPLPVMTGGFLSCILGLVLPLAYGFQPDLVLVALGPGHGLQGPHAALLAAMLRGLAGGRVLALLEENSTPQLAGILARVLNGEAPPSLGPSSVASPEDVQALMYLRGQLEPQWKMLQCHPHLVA
Sequence of Histone deacetylase 2 (Q92769 whole entry): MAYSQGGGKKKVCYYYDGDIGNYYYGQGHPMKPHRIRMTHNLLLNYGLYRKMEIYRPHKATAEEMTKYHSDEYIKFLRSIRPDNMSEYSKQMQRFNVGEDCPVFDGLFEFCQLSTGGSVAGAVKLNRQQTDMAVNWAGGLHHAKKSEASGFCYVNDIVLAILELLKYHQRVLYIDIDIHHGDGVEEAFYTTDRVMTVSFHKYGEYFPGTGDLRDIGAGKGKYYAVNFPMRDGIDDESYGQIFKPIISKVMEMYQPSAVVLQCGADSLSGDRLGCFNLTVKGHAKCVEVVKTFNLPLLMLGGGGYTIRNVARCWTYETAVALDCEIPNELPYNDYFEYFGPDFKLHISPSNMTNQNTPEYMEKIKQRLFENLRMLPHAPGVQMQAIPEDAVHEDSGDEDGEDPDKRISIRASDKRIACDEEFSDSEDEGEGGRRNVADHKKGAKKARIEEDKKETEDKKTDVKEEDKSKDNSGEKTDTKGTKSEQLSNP
Sequence of Histone deacetylase 1 (Q13547 whole entry): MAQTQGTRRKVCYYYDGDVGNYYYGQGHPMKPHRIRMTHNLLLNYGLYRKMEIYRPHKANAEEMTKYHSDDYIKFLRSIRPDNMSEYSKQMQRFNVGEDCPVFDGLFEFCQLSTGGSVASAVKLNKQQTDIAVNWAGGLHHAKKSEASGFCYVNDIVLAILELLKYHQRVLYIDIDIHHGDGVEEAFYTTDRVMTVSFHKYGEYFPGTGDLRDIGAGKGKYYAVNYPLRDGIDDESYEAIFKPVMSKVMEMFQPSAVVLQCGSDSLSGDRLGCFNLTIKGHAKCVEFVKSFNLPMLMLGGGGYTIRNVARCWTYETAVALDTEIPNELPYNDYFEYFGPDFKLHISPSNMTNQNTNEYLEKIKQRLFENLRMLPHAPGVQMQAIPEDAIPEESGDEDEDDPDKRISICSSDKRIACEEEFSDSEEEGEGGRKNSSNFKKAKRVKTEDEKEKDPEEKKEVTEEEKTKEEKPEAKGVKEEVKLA

In the case of `CCc1c2c(nc3ccc(OC(=O)N4CCC(N5CCCCC5)CC4)cc13)-c1cc3c(c(=O)n1C2)COC(=O)[C@]3(O)CC` [IRINOTECAN], the pIC50 in the assay on A2780 is 5.42; in the assay with L-428 [1], less than 5.00; in the assay with KM-H2 [2], less than 5.00; in the assay with CAPAN-1, 5.82; with DU-145 it was 5.55; in the assay “cells [3]”, 6.13. In addition, the pIC50 with U2932 is 5.36; in the assay with DG-75 [4], less than 5.00; with OCI-Ly3 [5], less than 5.00; in the assay on JeKo-1 [6], less than 5.00; in “cells [7]”, 5.00; in the assay on HepG2, 5.40. The pIC50 is 5.39 in the assay with A-431; 6.00 in the assay on NB-4; 5.32 in the assay with HT-29; 5.03 in the assay “cells [11]”; 5.62 in the assay on NCI-H460; 4.70 in the assay “cells [13]”. In addition, the figures for the pIC50 in “cells [16]” and in the assay on HeLa were less than 5.00 and 5.24, respectively. Further, the Activity with DG-75 [8] is given as 0%; with JeKo-1 [9], 48%; in the assay on L-428 [10], 0%; with OCI-Ly3 [12], 0%; in [14] it was 36%; in the assay with KM-H2 [15] it was 12%. Further, the inhibition in vivo at 20 mg/kg with MM473 is 37%.
Regarding `CC[C@@]1(O)C(=O)OCc2c1cc1n(c2=O)Cc2c-1nc1ccc(O)cc1c2/C=N/OCCCCCC(=O)NCCSSCCNC(=O)/C(Cc1ccc(O)c(Br)c1)=N\O`, at Histone deacetylase 4, the IC50 result was “Not Active”. Also, the pIC50 in assay [17] is 5.83; with CAPAN-1 it was 6.70; in assay [18], 8.04; in the assay on NCI-H460, 6.06; against Histone deacetylase 2, 6.39; against Histone deacetylase 1, 6.60.
On to `CC[C@@]1(O)C(=O)OCc2c1cc1n(c2=O)Cc2c-1nc1ccccc1c2/C=N/OCCCCCC(=O)NCCSSCCNC(=O)/C(Cc1ccc(O)cc1)=N\O`, for which the pIC50 in the assay with A2780 is 6.54; in the assay on CAPAN-1 it was 7.12; in the assay on DU-145, 6.72; in the assay with HepG2, 6.21; with A-431, 6.51; with HT-29, 6.34. The pIC50 is 6.66 in the assay on NCI-H460, 5.80 in “cells [13]” and 6.24 in the assay on HeLa.
